Source: ChEMBL document CHEMBL1126183, “Synthesis and biological studies of unsaturated acyclonucleoside analogues of S-adenosyl-L-homocysteine hydrolase inhibitors” (J Med Chem, 1992)
Each block holds one molecule with its values, some of them ahead of it.

Columns and labels:
[1] = system: CCRF-CEM; assay: In vitro inhibition leukemia CCRF-CEM cell line; type: functional, Homo sapiens
How it was run: (§1)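 NCI 60-cell-line human tumor screen. Cells were grown 24 h after plating, then exposed 48 h to compound at 10⁻⁴, 10⁻⁵, 10⁻⁶, 10⁻⁷ and 10⁻⁸ M. Growth effect (percent inhibition or kill) was read spectrophotometrically by sulforhodamine B protein staining.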

[2] = system: CCRF-CEM; assay: In vitro inhibition leukemia CCRF-CEM cell line growth; type: functional, Homo sapiens; how it was run: as §1
[3] = system: LXFL 529; assay: In vitro inhibition lung LXFL529 cell line; type: functional, Homo sapiens; how it was run: as §1
[4] = system: LXFL 529; assay: In vitro inhibition lung LXFL529 cell line growth; type: functional, Homo sapiens; how it was run: as §1
[5] = system: NCI-H522; assay: In vitro inhibition lung […] cell line; type: functional, Homo sapiens; how it was run: as §1
[6] = system: NCI-H522; assay: In vitro inhibition lung […] cell line growth; type: functional, Homo sapiens; how it was run: as §1
[7] = system: SNB-75; assay: In vitro inhibition CNS SNB-75 cell line; type: functional, Homo sapiens; how it was run: as §1
[8] = system: UO-31; assay: In vitro inhibition renal UO-31 cell line; type: functional, Homo sapiens; how it was run: as §1
[9] = system: UO-31; assay: In vitro inhibition renal UO-31 cell line growth.; type: functional, Homo sapiens; how it was run: as §1
[10] = system: Mus musculus; assay: Mean biodistribution and elimination data in thyroid was reported 1 hr after administering compound intravenously in tumor-bearing female BALB-C mice.; type: ADME, organism-based, Thyroid gland; details: in vivo, iv
How it was run: (§2)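 Female Balb-C mice bearing Line-1 spontaneous lung carcinoma were used 1 week after inoculation of 10⁶ cells. The iodine-125-labeled compound was given in normal saline, filter-sterilized, by lateral tail vein injection under ether anesthesia. At set times the mice were killed and the organs excised, rinsed, blotted and weighed. Activity was gamma-counted and reported as percent injected dose/gram tissue; thyroid was reported as percent injected dose/tissue.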

[11] = system: Mus musculus; assay: Mean biodistribution and elimination data in thyroid was reported 24 hr after administering compound intravenously in tumor-bearing female BALB-C mice.; type: ADME, organism-based, Thyroid gland; details: in vivo, iv; how it was run: as §2
[12] = system: Mus musculus; assay: Mean biodistribution and elimination data in thyroid was reported 4 hr after administering compound intravenously in tumor-bearing female BALB-C mice.; type: ADME, organism-based, Thyroid gland; details: in vivo, iv; how it was run: as §2
[13] = system: Mus musculus; assay: Mean biodistribution and elimination data in urine was reported 24 h after administering compound intravenously in tumor-bearing female BALB-C mice.; type: ADME, organism-based; details: in vivo, iv
How it was run: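 Tumor-bearing female Balb-C mice (Line-1 lung carcinoma) received the ¹²⁵I-labeled compound in normal saline by tail vein injection under ether anesthesia. Urine radioactivity was gamma-counted and expressed as percent injected dose per total sample. Urine was also analyzed by TLC (solvent E) using UV and radioscanning.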

[14] = system: Mus musculus; assay: Mean biodistribution and elimination data in blood was reported 1 h after administering compound intravenously in tumor-bearing female BALB-C mice.; type: ADME, organism-based; details: in vivo, iv; how it was run: as §2
[15] = system: Mus musculus; assay: Mean biodistribution and elimination data in blood was reported 24 hr after administering compound intravenously in tumor-bearing female BALB-C mice.; type: ADME, organism-based; details: in vivo, iv; how it was run: as §2
[16] = system: Mus musculus; assay: Mean biodistribution and elimination data in blood was reported 4 hr after administering compound intravenously in tumor-bearing female BALB-C mice.; type: ADME, organism-based; details: in vivo, iv; how it was run: as §2
[17] = system: Mus musculus; assay: Mean biodistribution and elimination data in kidney was reported 1 hr after administering compound intravenously in tumor-bearing female BALB-C mice.; type: ADME, organism-based; details: in vivo, iv; how it was run: as §2
[18] = system: Mus musculus; assay: Mean biodistribution and elimination data in kidney was reported 24 hr after administering compound intravenously in tumor-bearing female BALB-C mice.; type: ADME, organism-based; details: in vivo, iv; how it was run: as §2
[19] = system: Mus musculus; assay: Mean biodistribution and elimination data in kidney was reported 4 hr after administering compound intravenously in tumor-bearing female BALB-C mice.; type: ADME, organism-based; details: in vivo, iv; how it was run: as §2
[20] = system: Mus musculus; assay: Mean biodistribution and elimination data in liver was reported 1 hr after administering compound intravenously in tumor-bearing female BALB-C mice.; type: ADME, organism-based; details: in vivo, iv; how it was run: as §2
[21] = system: Mus musculus; assay: Mean biodistribution and elimination data in liver was reported 24 h after administering compound intravenously in tumor-bearing female BALB-C mice.; type: ADME, organism-based; details: in vivo, iv; how it was run: as §2
[22] = system: Mus musculus; assay: Mean biodistribution and elimination data in liver was reported 4 hr after administering compound intravenously in tumor-bearing female BALB-C mice.; type: ADME, organism-based; details: in vivo, iv; how it was run: as §2
[23] = system: Mus musculus; assay: Mean biodistribution and elimination data in lung was reported 1 hr after administering compound intravenously in tumor-bearing female BALB-C mice.; type: ADME, organism-based; details: in vivo, iv; how it was run: as §2
[24] = system: Mus musculus; assay: Mean biodistribution and elimination data in lung was reported 24 hr after administering compound intravenously in tumor-bearing female BALB-C mice.; type: ADME, organism-based; details: in vivo, iv; how it was run: as §2
[25] = system: Mus musculus; assay: Mean biodistribution and elimination data in lung was reported 4 hr after administering compound intravenously in tumor-bearing female BALB-C mice.; type: ADME, organism-based; details: in vivo, iv; how it was run: as §2
[26] = system: Mus musculus; assay: Mean biodistribution and elimination data in tumoe was reported 24 h after administering compound intravenously in tumor-bearing female BALB-C mice.; type: ADME, organism-based; details: in vivo, iv; how it was run: as §2
[27] = system: Mus musculus; assay: Mean biodistribution and elimination data in tumor was reported 1 hr after administering compound intravenously in tumor-bearing female BALB-C mice.; type: ADME, organism-based; details: in vivo, iv; how it was run: as §2
[28] = system: Mus musculus; assay: Mean biodistribution and elimination data in tumor was reported 4 hr after administering compound intravenously in tumor-bearing female BALB-C mice.; type: ADME, organism-based; details: in vivo, iv; how it was run: as §2
[29] = system: HOP-18; assay: In vitro inhibition lung HOP-18 cell line; type: functional, Homo sapiens; how it was run: as §1
[30] = system: SNB-75; assay: In vitro inhibition CNS SNB-75 cell line growth; type: functional, Homo sapiens; how it was run: as §1
[31] = system: HOP-18; assay: In vitro inhibition lung HOP-18 cell line growth; type: functional, Homo sapiens; how it was run: as §1
[32] = system: DMS-114; assay: In vitro inhibition of lung DMS 114 cell line; type: functional, Homo sapiens; how it was run: as §1
[33] = system: K562; assay: In vitro inhibition of leukemia K-562 cell line.; type: functional, Homo sapiens; how it was run: as §1
[34] = system: K562; assay: In vitro inhibition of leukemia K-562 cell line; type: functional, Homo sapiens; how it was run: as §1
[35] = system: MOLT-4; assay: In vitro inhibition of Leukemia Molt-4 cell line; type: functional, Homo sapiens; how it was run: as §1
[36] = system: SR; assay: In vitro inhibition of leukemia SR cell line; type: functional, Homo sapiens; how it was run: as §1
[37] = system: LOX IMVI; assay: In vitro inhibition of melanoma […] cell line; type: functional, Homo sapiens; how it was run: as §1

Compound: C#CCOCn1cnc2c(Sc3c([N+](=O)[O-])ncn3C)ncnc21
- Cell growth [1]: 50%
- Inhibition [2]: 50%
- Cell growth [3]: 37%
- Inhibition [4]: 63%
- Cell growth [5]: 32%
- Inhibition [6]: 68%
- Cell growth [7]: -14%
- Cell growth [8]: 48%
- Inhibition [9]: 52%

- ID/thyroid [10]: 1.29%
- ID/thyroid [11]: 3.49%
- ID/thyroid [12]: 3.61%
- ID/animal [13]: 94.36%
- ID/g [14]: 3.15%
- ID/g [15]: 0.34%
- ID/g [16]: 1.33%
- ID/g [17]: 3.68%
- ID/g [18]: 0.2%
- ID/g [19]: 1%
- ID/g [20]: 3.4%
- ID/g [21]: 0.33%
- ID/g [22]: 1.34%
- ID/g [23]: 3.41%
- ID/g [24]: 0.35%
- ID/g [25]: 1.3%
- ID/g [26]: 0.06%
- ID/g [27]: 1.5%
- ID/g [28]: 0.6%
Compound: Nc1ncnc2c1ncn2COC/C=C/I
- Cell growth [1]: 47.4%
- Inhibition [2]: 52.6%
- Cell growth [29]: 21.2%
- Cell growth [7]: 25.2%
- Inhibition [30]: 74.8%
- Inhibition [31]: 78.8%

Compound: C#CCOCn1cnc2c(S)ncnc21
- Cell growth [7]: 0%
- Inhibition [30]: 100%

Compound: C#CCOCn1cnc2c(Cl)ncnc21
- Cell growth [32]: 21%
- Inhibition [32]: 79%
- Cell growth [33]: 34.8%
- Inhibition [34]: 65.2%
- Cell growth [35]: 40.7%
- Inhibition [35]: 59.3%
- Cell growth [36]: 38.4%
- Inhibition [36]: 61.6%
- Cell growth [37]: 33.5%
- Inhibition [37]: 66.5%
